Data on 18 molecules can be found in PubChem BioAssay.

Each structure is given as a SMILES string. Active and inactive are the calls of the source.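 The calls were made as follows, unless noted: active = viability at or below 30% in both replicate assays; inconclusive = viability at or below 30% in just one of the two assays; inactive = the rest.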

Test [1] in a line: reduced viability of SK-BR-3 breast cancer cells – cell-based, 24 h, human, pilot screen (AID 572;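 active = viability at or below 10% of carrier control in both of two separate runs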;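 also: compound exposure lasted between 18 and 24 h rather than exactly 24 h; 100% = carrier-treated control wells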). The note with it: SK-BR-3 viability, CellTiter-Glo luminescence, at 10 µM, stronger effect = lower value. In general terms: Cellular ATP, detected with luciferase, serves as a proxy for viable cell number.
A short description of test [2]: HUVEC growth inhibition – cell-based, human, primary screen (AID 575).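 Also: 100% = median of untreated cell wells with 0.1% DMSO on each plate.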 The note with it: HUVEC proliferation, CellTiter-Glo luminescence, 72 h; at 10 µM; stronger effect = lower value. In a few lines: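 system = HUVEC primary cells | amount = 1250 cells/well | buffer or medium = supplemented EBM, 2% fetal bovine serum | dosing = single-point 10 µM, DMSO 0.1% final | times = 72 h compound incubation | detection = CTG luminescence | read-out = % viability relative to median vehicle-well signal on each plate | control set = vehicle and MePR control wells | format = collagen-coated 384-well format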

The nature of test [3]: H69AR cell proliferation blockers – human, duplicate replicates, primary screen (AID 580;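 active = viability at or under a set limit in both replicates, limit being median viability minus 3 SD, cut at about 48% in these data, passing the limit was not always enough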;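 also: 100% = mean luminescence of untreated wells and 0% = no signal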). The note with it: H69AR lung tumor cells viability, ATP luminescence, 72 h; at 10 µM; stronger effect = lower value.
Test [4] can be described thus: MRP1 drug-resistance reversers in H69AR cells – cell-based, doxorubicin co-treatment, pilot screen (AID 601;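 active = viability loss from added drug above about 55%, and viability with drug at most 40%, in both replicates, limit read from the data, passing the limit was not always enough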). The note with it: CellTiter-Glo, 72 h, at 10 µM; for differential viability (reversal): stronger effect = higher value.
Test [5] in a line: yeast transport mutant growth inhibition pilot in 384-well plates, post-Golgi transport modulator project (AID 636; in the data active = inhibition above about 31%). The note with it: absorbance 615 nm, about 18 h, stronger effect = higher value.
Test [6] is described as follows: growth suppression of yeast trafficking mutant, preliminary HTS, modulators of trafficking downstream of Golgi apparatus project, 1536-format plate, OD 615 nm (AID 637; in the data active = inhibition above about 30%). The note with it: yeast transport mutant growth, absorbance 615 nm, 18 h; stronger effect = higher value.
The mark [7] stands for this setting: H69AR cells + 2 uM doxorubicin, measured here: viability with 2 uM doxorubicin, stronger effect = lower value.
Where [8] appears, read: H69AR cells, compound alone cytotoxicity.

In the case of `O=C(Cn1c(-c2cncs2)nc2ccccc21)NC1CCCC1`, the viability is 96% (inactive) in test [1]; 103% (inactive) in test [2]; 106% (inactive) in test [3]; 86.5% in test [4] (setting [7]); 106% in test [4] (setting [8]). Also, in test [4] (H69AR cells + 2 uM doxorubicin), the differential viability (reversal) was 19.1% (inactive). For the same molecule, the inhibition is -4.05% (inactive) in test [5] and 5.09% (inactive) in test [6].
As for `CCOC(=O)Nc1ccc(NS(=O)(=O)c2ccc(C)cc2)cc1`, the viability is 72% (inactive) in test [1]; 86.6% (inactive) in test [2]; 83.7% (inactive) in test [3]; 96.1% in test [4] (setting [7]); 83.7% in test [4] (setting [8]). Moreover, the differential viability (reversal) in test [4] (H69AR cells + 2 uM doxorubicin) is -12.3% (inactive). For the same molecule, the figures for the inhibition in test [5] and in test [6] were 1.92% (inactive) and -7.42% (inactive), respectively.
On to `c1ccc(Cn2nnnc2CN2CCCC2)cc1`, for which the viability was 112% (inactive) in test [1]; 101% (inactive) in test [2]; 99.4% (inactive) in test [3]; 96.5% in test [4] (setting [7]); 99.4% in test [4] (setting [8]). Further, in test [4] (H69AR cells + 2 uM doxorubicin), the differential viability (reversal) is 2.88% (inactive). Moreover, the values for the inhibition in test [5] and in test [6] were -6.3% (inactive) and 0.48% (inactive), respectively.
With `CCCn1c(SCC(=O)NC(=O)NCc2ccco2)n[nH]c1=O`, the viability in test [1] is 101% (inactive); in test [2] it was 90.4% (inactive); in test [3] it was 96.6% (inactive); in test [4] (setting [7]) it was 95.1%; in test [4] (setting [8]), 96.6%. Besides, in test [4] (H69AR cells + 2 uM doxorubicin), the differential viability (reversal) was 1.45% (inactive). The inhibition in test [5] was -2.8% (inactive); in test [6] it was -3.64% (inactive).
For the molecule `COC(=O)Cc1c(C)nc2nc[nH]n2c1=O`, the viability in test [1] was 88% (inactive); in test [2] it was 93% (inactive); in test [3], 105% (inactive); in test [4] (setting [7]), 95.3%; in test [4] (setting [8]) it was 105%. In test [4] (H69AR cells + 2 uM doxorubicin), the differential viability (reversal) is 9.79% (inactive). For the same molecule, the inhibition in test [5] is -4.73% (inactive); in test [6], -2.91% (inactive).
As for `c1ccc(-c2ccc(-c3ccccn3)nn2)nc1`, the viability is 112% (inactive) in test [1]; 55.3% (inactive) in test [2]; 59.4% (inactive) in test [3]; 69.5% in test [4] (setting [7]); 59.4% in test [4] (setting [8]). In addition, in test [4] (H69AR cells + 2 uM doxorubicin), the differential viability (reversal) was -10.1% (inactive). The inhibition in test [5] was -6.27% (inactive); in test [6], -0.63% (inactive).
Consider `Cc1cc(C(F)(F)F)c2c(C)nn(CCc3nn[nH]n3)c2n1`, for which the viability in test [1] is 105% (inactive); in test [2], 91.4% (inactive); in test [3], 96.1% (inactive); in test [4] (setting [7]), 98.1%; in test [4] (setting [8]) it was 96.1%. For the same molecule, the differential viability (reversal) in test [4] (H69AR cells + 2 uM doxorubicin) is -1.98% (inactive). The inhibition in test [5] was 0.14% (inactive); in test [6], 12.2% (inactive).
Take `O=C(C1CCN(S(=O)(=O)c2cnc[nH]2)CC1)N1CCN(c2ncccn2)CC1`: the viability was 112% (inactive) in test [1]; 111% (inactive) in test [2]; 102% (inactive) in test [3]; 82.8% in test [4] (setting [7]); 102% in test [4] (setting [8]). Besides, in test [4] (H69AR cells + 2 uM doxorubicin), the differential viability (reversal) is 19.5% (inactive). Moreover, the figures for the inhibition in test [5] and in test [6] were -5.33% (inactive) and 0% (inactive), respectively.
As to `O=S(=O)(NCc1ccc(Cl)cc1)c1cnc[nH]1`, the viability in test [1] was 103% (inactive); in test [2], 98.1% (inactive); in test [3] it was 106% (inactive); in test [4] (setting [7]), 82.7%; in test [4] (setting [8]), 106%. Also, in test [4] (H69AR cells + 2 uM doxorubicin), the differential viability (reversal) was 23.5% (inactive). Also, the inhibition in test [5] is -6.36% (inactive); in test [6], -4.59% (inactive).
As to `CCCCNc1cc(C(=O)O)cc(S(N)(=O)=O)c1Oc1ccccc1`, the viability in test [1] was 121% (inactive); in test [2] it was 87% (inactive); in test [3] it was 114% (inactive); in test [4] (setting [7]) it was 90.5%; in test [4] (setting [8]), 114%. For the same molecule, the differential viability (reversal) in test [4] (H69AR cells + 2 uM doxorubicin) is 23.6% (inactive). The inhibition is -1.56% (inactive) in test [5] and 7.17% (inactive) in test [6].
Turning to `CN(C(=O)Cn1c(=O)n(CCCCC(=O)NC2CCCC2)c(=O)c2ccccc21)C1CCCCC1`, the viability was 106% (inactive) in test [1]; 63.2% (inactive) in test [2]; 93% (inactive) in test [3]; 80.9% in test [4] (setting [7]); 93% in test [4] (setting [8]). The differential viability (reversal) in test [4] (H69AR cells + 2 uM doxorubicin) was 12.2% (inactive). In addition, the figures for the inhibition in test [5] and in test [6] were -2.73% (inactive) and 5.08% (inactive), respectively.
Take `CCOC(=O)CC(=O)CSc1nc(-c2cccnc2)ccc1C#N`: the viability is 118% (inactive) in test [1]; 98.6% (inactive) in test [2]; 68.4% (inactive) in test [3]; 92.4% in test [4] (setting [7]); 68.4% in test [4] (setting [8]). In test [4] (H69AR cells + 2 uM doxorubicin), the differential viability (reversal) is -24% (inactive). Moreover, the figures for the inhibition in test [5] and in test [6] were -3.97% (inactive) and 0% (inactive), respectively.
`Cc1ccc(S(=O)(=O)C(C#N)c2nc3ccccc3nc2OC(C)C)cc1` (centres undefined): the viability was 101% (inactive) in test [1]; 91% (inactive) in test [2]; 105% (inactive) in test [3]; 97.3% in test [4] (setting [7]); 105% in test [4] (setting [8]). In test [4] (H69AR cells + 2 uM doxorubicin), the differential viability (reversal) is 7.79% (inactive). The figures for the inhibition in test [5] and in test [6] were -4.13% (inactive) and 4.55% (inactive), respectively.
For `COc1ccc(OC)c(S(=O)(=O)Nc2ccc(O)c3ccccc23)c1`, the viability in test [1] is 6% (active); in test [2], 3.38% (active); in test [3], 1.73% (active); in test [4] (setting [7]), 2.06%; in test [4] (setting [8]) it was 1.73%. For the same molecule, the differential viability (reversal) in test [4] (H69AR cells + 2 uM doxorubicin) was -0.325% (inactive). Moreover, the inhibition is -2.5% (inactive) in test [5] and -5.33% (inactive) in test [6].
On to `Cc1ccc(S(=O)(=O)N2CCCN(S(=O)(=O)C3CCS(=O)(=O)C3)CC2)cc1` (centres undefined), for which the viability was 124% (inactive) in test [1]; 101% (inactive) in test [2]; 99.1% (inactive) in test [3]; 90.4% in test [4] (setting [7]); 99.1% in test [4] (setting [8]). Also, the differential viability (reversal) in test [4] (H69AR cells + 2 uM doxorubicin) was 8.77% (inactive). In addition, the results for the inhibition in test [5] and in test [6] were -7.2% (inactive) and 1.09% (inactive), respectively.
On to `COc1cccc(OCc2nnc(SCC(=O)OCc3ccccc3)o2)c1`, for which the viability in test [1] was 101% (inactive); in test [2], 108% (inactive); in test [3], 97% (inactive); in test [4] (setting [7]), 91.2%; in test [4] (setting [8]), 97%. Further, the differential viability (reversal) in test [4] (H69AR cells + 2 uM doxorubicin) is 5.81% (inactive). The inhibition is -6.93% (inactive) in test [5] and -3.09% (inactive) in test [6].
As for `O=C(NCc1cccnc1)/C(=N\O)c1ccccc1`, the viability in test [1] was 73% (inactive); in test [2], 111% (inactive); in test [3] it was 98.8% (inactive); in test [4] (setting [7]) it was 85.6%; in test [4] (setting [8]), 98.8%. Besides, in test [4] (H69AR cells + 2 uM doxorubicin), the differential viability (reversal) is 13.2% (inactive). In addition, the inhibition in test [5] was -6.08% (inactive); in test [6], -3.82% (inactive).
Take `CCn1c(SCC(=O)NC)nnc1C(C)C`: the viability in test [1] was 97% (inactive); in test [2] it was 123% (inactive); in test [3], 94.8% (inactive); in test [4] (setting [7]), 85.8%; in test [4] (setting [8]), 94.8%. In addition, the differential viability (reversal) in test [4] (H69AR cells + 2 uM doxorubicin) is 8.98% (inactive). Also, the inhibition in test [5] was -7.3% (inactive); in test [6], -4.91% (inactive).

The term viability denotes a read-out of living cells in per cent, often relative to untreated cells. The inhibition is the change of the read-out against control, counted positive when it falls.
